According to ChEMBL document CHEMBL1811822, “P2-P1' macrocyclization of P2 phenylglycine based HCV NS3 protease inhibitors using ring-closing metathesis” (Bioorg Med Chem, 2011):

Target: not listed separately
Assay: Inhibition of HCV NS3 protease
Parameters: species or system Hepacivirus hominis
Settings: not given
Summary of the method: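 Full-length NS3 protein (protease–helicase/NTPase domains) from HCV genotype 1a, wild-type, with a 16-residue NS4A activating-region peptide. Protease activity was read by FRET. Enzyme at 1 nM was incubated 10 min at 30 °C in 50 mM HEPES, pH 7.5. Ki values were derived and reported with standard deviation.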

| Compound | Ki |
| --- | --- |
| C=CCCCS(=O)(=O)NC(=O)[C@H](CCC)NC(=O)[C@@H](NC(=O)[C@@H](NC(=O)OC(C)(C)C)C(C)(C)C)c1ccc(Oc2cc(-c3ccccc3)nc3cc(OC)ccc23)c(C=C)c1 | 63 nM |
| COc1ccc2c(O[C@@H]3C[C@H]4C(=O)N[C@]5(C(=O)O)C[C@H]5/C=C\CCCCC[C@H](NC(=O)OC5CCCC5)C(=O)N4C3)cc(-c3csc(NC(C)C)n3)nc2c1 [CILUPREVIR] | 40 nM |
| C=CCCCS(=O)(=O)NC(=O)[C@H](CCC)NC(=O)[C@H](NC(=O)[C@@H](NC(=O)OC(C)(C)C)C(C)(C)C)c1ccc(Oc2cc(-c3ccccc3)nc3cc(OC)ccc23)c(C=C)c1 | 48 nM |

System: Hepatitis C virus
Assay: Antiviral activity against HCV
Format: functional, organism-based, Hepacivirus hominis
Settings: not given

| Compound | EC50 |
| --- | --- |
| CC(C)(C)OC(=O)N[C@H]1CCCCC/C=C\[C@@H]2C[C@@]2(C(=O)NS(=O)(=O)C2CC2)NC(=O)[C@@H]2C[C@@H](OC(=O)N3Cc4cccc(F)c4C3)CN2C1=O [DANOPREVIR] | 0.6 nM |
| COc1ccc2c(O[C@@H]3C[C@H]4C(=O)N[C@]5(C(=O)O)C[C@H]5/C=C\CCCCC[C@H](NC(=O)OC5CCCC5)C(=O)N4C3)cc(-c3csc(NC(C)C)n3)nc2c1 [CILUPREVIR] | 350 nM |

System: Hepatitis C virus
Assay: Antiviral activity against HCV 1b infected in human HuH7 cells assessed as inhibition of viral replication by luciferase assay
Format: functional, organism-based, Hepacivirus hominis
Settings: genotype 1b, Huh-7

| Compound | EC50 |
| --- | --- |
| CCC[C@@H]1NC(=O)[C@@H](NC(=O)[C@@H](NC(=O)OC(C)(C)C)C(C)(C)C)c2ccc(Oc3cc(-c4ccccc4)nc4cc(OC)ccc34)c(c2)/C=C/CCCS(=O)(=O)NC1=O | 6 µM |

Target: not listed separately
Assay: Inhibition of protease activity of full-length HCV genotype 1a NS3 protease by FRET assay
Settings: not given

| Compound | Ki |
| --- | --- |
| CCC[C@@H]1NC(=O)[C@@H](NC(=O)[C@@H](NC(=O)OC(C)(C)C)C(C)(C)C)c2ccc(Oc3cc(-c4ccccc4)nc4cc(OC)ccc34)c(c2)C/C=C/CCS(=O)(=O)NC1=O (mixture of isomers) | 470 nM |
| CCC[C@@H]1NC(=O)[C@@H](NC(=O)[C@@H](NC(=O)OC(C)(C)C)C(C)(C)C)c2ccc(Oc3cc(-c4ccccc4)nc4cc(OC)ccc34)c(c2)CCCCCCS(=O)(=O)NC1=O | 570 nM |
| CCC[C@@H]1NC(=O)[C@H](NC(=O)[C@@H](NC(=O)OC(C)(C)C)C(C)(C)C)c2ccc(Oc3cc(-c4ccccc4)nc4cc(OC)ccc34)c(c2)/C=C\CCCS(=O)(=O)NC1=O | 760 nM |
| CCC[C@@H]1NC(=O)[C@@H](NC(=O)[C@@H](NC(=O)OC(C)(C)C)C(C)(C)C)c2ccc(Oc3cc(-c4ccccc4)nc4cc(OC)ccc34)c(c2)/C=C\CCCS(=O)(=O)NC1=O | 390 nM |
| CCC[C@@H]1NC(=O)[C@@H](NC(=O)[C@@H](NC(=O)OC(C)(C)C)C(C)(C)C)c2ccc(Oc3cc(-c4ccccc4)nc4cc(OC)ccc34)c(c2)/C=C/CCCS(=O)(=O)NC1=O | 240 nM |
| CCC[C@@H]1NC(=O)[C@@H](NC(=O)[C@@H](NC(=O)OC(C)(C)C)C(C)(C)C)c2ccc(Oc3cc(-c4ccccc4)nc4cc(OC)ccc34)c(c2)C/C=C/CS(=O)(=O)NC1=O | 222 nM |
| CCC[C@@H]1NC(=O)[C@H](NC(=O)[C@@H](NC(=O)OC(C)(C)C)C(C)(C)C)c2ccc(Oc3cc(-c4ccccc4)nc4cc(OC)ccc34)c(c2)/C=C\CC2(CC2)S(=O)(=O)NC1=O | 870 nM |
| CCC[C@@H]1NC(=O)[C@@H](NC(=O)[C@@H](NC(=O)OC(C)(C)C)C(C)(C)C)c2ccc(Oc3cc(-c4ccccc4)nc4cc(OC)ccc34)c(c2)/C=C\c2ccccc2S(=O)(=O)NC1=O | 170 nM |
| CCC[C@@H]1NC(=O)[C@@H](NC(=O)[C@@H](NC(=O)OC(C)(C)C)C(C)(C)C)c2ccc(Oc3cc(-c4ccccc4)nc4cc(OC)ccc34)c(c2)/C=C/CCCCS(=O)(=O)NC1=O | 940 nM |
| CCC[C@@H]1NC(=O)[C@@H](NC(=O)[C@@H](NC(=O)OC(C)(C)C)C(C)(C)C)c2ccc(Oc3cc(-c4ccccc4)nc4cc(OC)ccc34)c(c2)/C=C/c2ccccc2S(=O)(=O)NC1=O | 150 nM |
| CCC[C@@H]1NC(=O)[C@@H](NC(=O)[C@@H](NC(=O)OC(C)(C)C)C(C)(C)C)c2ccc(Oc3cc(-c4ccccc4)nc4cc(OC)ccc34)c(c2)/C=C\CCS(=O)(=O)NC1=O | 137 nM |
| CCC[C@@H]1NC(=O)[C@@H](NC(=O)[C@@H](NC(=O)OC(C)(C)C)C(C)(C)C)c2ccc(Oc3cc(-c4ccccc4)nc4cc(OC)ccc34)c(c2)/C=C\CCCCS(=O)(=O)NC1=O | 320 nM |
| CCC[C@@H]1NC(=O)[C@@H](NC(=O)[C@@H](NC(=O)OC(C)(C)C)C(C)(C)C)c2ccc(Oc3cc(-c4ccccc4)nc4cc(OC)ccc34)c(c2)/C=C\CC2(CC2)S(=O)(=O)NC1=O | 110 nM |
| CCC[C@@H]1NC(=O)[C@H](NC(=O)[C@@H](NC(=O)OC(C)(C)C)C(C)(C)C)c2ccc(Oc3cc(-c4ccccc4)nc4cc(OC)ccc34)c(c2)/C=C/CCCCS(=O)(=O)NC1=O | 710 nM |
| CCC[C@@H]1NC(=O)[C@@H](NC(=O)[C@@H](NC(=O)OC(C)(C)C)C(C)(C)C)c2ccc(Oc3cc(-c4ccccc4)nc4cc(OC)ccc34)c(c2)/C=C\Cc2ccccc2S(=O)(=O)NC1=O | 190 nM |
| CCC[C@@H]1NC(=O)[C@@H](NC(=O)[C@@H](NC(=O)OC(C)(C)C)C(C)(C)C)c2ccc(Oc3cc(-c4ccccc4)nc4cc(OC)ccc34)c(c2)CCCc2ccccc2S(=O)(=O)NC1=O | 250 nM |
